Experimental data as given in ChEMBL document CHEMBL4017544 (J Med Chem, 2017).
Converted amounts (≈) assume the structure as drawn. The source made the active and inactive calls. The calls are words filed in the database; no cut-off is given here.

Columns and labels:
[1] = Volume of distribution at steady state in Sprague-Dawley rat at 10 mg/kg, iv measured up to 24 hrs by LC-MS/MS analysis; assay type: ADME, organism-based; settings: in vivo, read-out: Vdss
Procedure, shortened: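 Rats received a single 10 mg/kg i.v. dose. Blood was drawn from the suborbital vein at 0, 2, 5, 15, 30 and 60 min and at 1.5, 2, 4, 6, 8, 12 and 24 h, and plasma was analyzed by LC-MS/MS. n = 3, mean ± SD.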

HEK293 = assay: Effect on Nfr2 mRNA expression in HEK293 cells harboring Keap1 at 200 to 1000 nM after 48 hrs by quantitative RT-PCR analysis; assay type: functional, cell-based; settings: Homo sapiens
Procedure, shortened: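 HEK293 cells treated in triplicate at 200 or 1000 nM for 48 h; Nrf2 mRNA relative to GAPDH by quantitative RT-PCR using the 2−ΔΔCt method; mean ± SD from three experiments.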

Mus musculus [2] = assay: Anti-diabetic nephropathic activity in db/db mouse assessed as reduction in urinary albumin at 0.65 mg/kg, ip administered trice per week for 12 consecutive weeks measured at 24 hrs post 11 week administration; assay type: functional, organism-based
Procedure, shortened: (§1)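 Male db/db mice, 8 weeks old, randomized; ip vehicle (5% Tween-80 in 0.9% saline) or drug three times weekly for 12 weeks, n = 6 per group. After 11 weeks, 24 h urine collected for volume, albumin and creatinine, with UACR calculated; blood then sampled for plasma BUN and uric acid. Mean ± SD, one-way ANOVA with Tukey test.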

Mus musculus [3] = assay: Renoprotective activity in db/db mouse assessed as reduction in mesangial expansion at 0.65 mg/kg, ip administered trice per week for 12 consecutive weeks measured at 11 weeks post dose by TEM microscopic analysis; assay type: functional, organism-based
Procedure, shortened: (§2)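 Male db/db mice (8 weeks old) were dosed i.p. three times weekly for 12 weeks in 5% Tween-80/0.9% saline, n = 6. Kidney tissue was fixed in 3% glutaraldehyde, cut into 80 nm ultrathin sections and examined by TEM. GBM thickness was measured at 30 random locations from three sections per kidney and averaged per mouse.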

[4] = Half life in Sprague-Dawley rat at 10 mg/kg, iv measured up to 24 hrs by LC-MS/MS analysis; assay type: ADME, organism-based; settings: in vivo
Procedure, shortened: (§3)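 Rats dosed intravenously at 10 mg/kg; blood drawn from suborbital vein at 0, 2, 5, 15, 30, 60 min and 1.5, 2, 4, 6, 8, 12, 24 h; plasma levels by LC-MS/MS; parameters from concentration–time profiles, mean ± SD, n = 3.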

[5] = Solubility of compound in saline at 100 uM at pH 7.4 by HPLC analysis; assay type: physicochemical
Procedure, shortened: (§4)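 Solubility was determined by an established HPLC method, in saline alone or in saline containing 1% 1,3-propylene glycol and 1% Tween 80.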

[6] = AUC (0 to infinity) in Sprague-Dawley rat at 10 mg/kg, iv measured up to 24 hrs by LC-MS/MS analysis; assay type: ADME, organism-based; design: dose 10 mg/kg, route intravenous, time infinity; settings: in vivo; procedure, shortened: as §3
[7] = Drug level in Sprague-Dawley rat kidney at 20 mg/kg, ip measured at 90 mins by LC-MS/MS analysis; assay type: ADME, organism-based; settings: read-out: Drug uptake
Procedure, shortened: (§5)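 Rats given a single ip injection, 20 mg/kg (0.04 mmol) of CDDO-Me or 30 mg/kg (0.04 mmol) of the prodrug; heart, kidney and liver collected over time; parent compound and liberated CDDO-Me measured by LC-MS/MS.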

Mus musculus [8] = assay: Renoprotective activity in db/db mouse assessed as reduction in fused podocytes at 0.65 mg/kg, ip administered trice per week for 12 consecutive weeks measured at 11 weeks post dose by TEM microscopic analysis; assay type: functional, organism-based; procedure, shortened: as §2
[9] = molecular target: Kelch-like ECH-associated protein 1 (Homo sapiens) (UniProt Q14145); assay: Inhibition of Keap1/Nrf2 (unknown origin) interaction transfected in HEK293 cells assessed as upregulation of NQO1 mRNA expression at 200 to 1000 nM after 48 hrs by quantitative RT-PCR analysis; assay type: cell-based
Kelch-like ECH-associated protein 1 (Homo sapiens), sequence (Q14145 whole entry): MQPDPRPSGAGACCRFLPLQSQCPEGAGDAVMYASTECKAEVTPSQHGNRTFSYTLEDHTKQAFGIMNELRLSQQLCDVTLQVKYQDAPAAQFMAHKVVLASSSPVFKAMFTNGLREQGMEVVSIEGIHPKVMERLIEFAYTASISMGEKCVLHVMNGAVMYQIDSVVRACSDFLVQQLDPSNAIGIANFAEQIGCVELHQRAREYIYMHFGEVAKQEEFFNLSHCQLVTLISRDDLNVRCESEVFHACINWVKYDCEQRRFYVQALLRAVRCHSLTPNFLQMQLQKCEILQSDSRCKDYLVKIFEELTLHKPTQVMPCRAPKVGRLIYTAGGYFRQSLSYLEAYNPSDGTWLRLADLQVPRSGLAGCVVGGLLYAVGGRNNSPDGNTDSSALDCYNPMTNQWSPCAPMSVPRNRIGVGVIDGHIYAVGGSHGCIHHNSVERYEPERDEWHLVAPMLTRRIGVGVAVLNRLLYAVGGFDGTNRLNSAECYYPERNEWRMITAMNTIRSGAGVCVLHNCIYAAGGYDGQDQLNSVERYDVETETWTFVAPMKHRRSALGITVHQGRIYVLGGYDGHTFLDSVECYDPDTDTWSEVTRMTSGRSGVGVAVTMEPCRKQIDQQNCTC
Procedure, shortened: (§6)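 HEK293 cells (ATCC; high-glucose DMEM, 10% FBS) were treated in triplicate for 48 h. For the reporter read-out, cells were transfected with an ARE-dependent luciferase plasmid and luciferase activity was measured. For mRNA, total RNA was extracted with TRIzol and reverse transcribed, and target transcripts were quantified by qRT-PCR relative to GAPDH using the 2−ΔΔCt method. Three independent experiments, mean ± SD.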

[10] = Solubility of compound in saline containing 1% 1,3-propylene glycol/ 1% Tween 80 at 100 uM at pH 7.4 by HPLC analysis; assay type: physicochemical; procedure, shortened: as §4
[11] = molecular target: Kelch-like ECH-associated protein 1 (Homo sapiens) (UniProt Q14145); assay: Inhibition of Keap1/Nrf2 (unknown origin) interaction transfected in HEK293 cells assessed as activation of Nrf2 at 200 to 1000 nM after 48 hrs by ARE-driven luciferase reporter gene assay; assay type: cell-based; procedure, shortened: as §6
[12] = AUC (0 to t) in Sprague-Dawley rat at 10 mg/kg, iv measured up to 24 hrs by LC-MS/MS analysis; assay type: ADME, organism-based; design: dose 10 mg/kg, time < 24 hr, route intravenous; settings: in vivo; procedure, shortened: as §3
[13] = Drug level in Sprague-Dawley rat liver at 20 mg/kg, ip measured at 90 mins by LC-MS/MS analysis; assay type: ADME, organism-based; settings: read-out: Drug uptake; procedure, shortened: as §5
[14] = molecular target: Voltage-gated inwardly rectifying potassium channel KCNH2 (Homo sapiens, UniProt Q12809); assay: Inhibition of human ERG expressed in CHO cells at -80 mV holding potential by patch clamp assay; assay type: cell-based
Voltage-gated inwardly rectifying potassium channel KCNH2, sequence (Q12809 whole entry): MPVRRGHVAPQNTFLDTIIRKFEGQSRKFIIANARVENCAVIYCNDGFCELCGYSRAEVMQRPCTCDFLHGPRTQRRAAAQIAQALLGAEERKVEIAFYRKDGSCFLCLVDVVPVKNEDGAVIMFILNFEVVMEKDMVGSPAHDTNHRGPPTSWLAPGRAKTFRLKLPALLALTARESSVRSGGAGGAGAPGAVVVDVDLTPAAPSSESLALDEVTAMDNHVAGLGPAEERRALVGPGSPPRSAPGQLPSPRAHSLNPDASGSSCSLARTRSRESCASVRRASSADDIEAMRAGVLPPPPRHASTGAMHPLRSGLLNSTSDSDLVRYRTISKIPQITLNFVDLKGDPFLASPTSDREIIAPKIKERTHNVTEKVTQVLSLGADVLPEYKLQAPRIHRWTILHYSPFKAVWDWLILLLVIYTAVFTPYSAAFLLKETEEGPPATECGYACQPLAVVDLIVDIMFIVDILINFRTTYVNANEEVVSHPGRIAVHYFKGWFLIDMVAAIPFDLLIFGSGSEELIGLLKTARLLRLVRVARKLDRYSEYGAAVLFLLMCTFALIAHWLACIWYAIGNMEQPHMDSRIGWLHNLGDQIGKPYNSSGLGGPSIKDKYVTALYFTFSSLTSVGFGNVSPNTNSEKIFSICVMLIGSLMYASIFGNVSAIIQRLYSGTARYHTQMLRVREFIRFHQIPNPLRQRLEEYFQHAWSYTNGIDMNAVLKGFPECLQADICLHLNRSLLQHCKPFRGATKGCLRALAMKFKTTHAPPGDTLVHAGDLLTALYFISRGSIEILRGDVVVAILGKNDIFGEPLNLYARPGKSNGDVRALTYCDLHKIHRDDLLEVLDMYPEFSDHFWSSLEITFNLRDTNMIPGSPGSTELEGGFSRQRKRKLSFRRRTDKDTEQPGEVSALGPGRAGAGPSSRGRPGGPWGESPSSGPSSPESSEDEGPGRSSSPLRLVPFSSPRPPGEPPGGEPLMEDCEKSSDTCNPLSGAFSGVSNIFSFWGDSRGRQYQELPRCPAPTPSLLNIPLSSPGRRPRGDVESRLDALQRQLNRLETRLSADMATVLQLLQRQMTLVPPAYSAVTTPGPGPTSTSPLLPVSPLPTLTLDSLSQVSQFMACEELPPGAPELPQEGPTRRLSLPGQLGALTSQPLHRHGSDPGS

Mus musculus [15] = assay: Toxicity in db/db mouse assessed as change in body weight at 1 to 2 mg/kg, ip administered thrice per week for 12 consecutive weeks measured every other day; assay type: organism-based; settings: in vivo
Procedure, shortened: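 Male db/db mice (8 weeks old, specific pathogen-free, normal chow and filtered water ad libitum) were randomized and dosed i.p. three times weekly for 12 consecutive weeks; vehicle was 5% Tween-80 in 0.9% saline. Body weight and food and water consumption were recorded every other day.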

[16] = molecular target: Kelch-like ECH-associated protein 1 (Homo sapiens) (UniProt Q14145); assay: Inhibition of Keap1/Nrf2 (unknown origin) interaction transfected in HEK293 cells assessed as increase in cytosolic NQO1 levels after 48 hrs by Western blot analysis; assay type: cell-based
Procedure, shortened: (§7)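 HEK293 cells grown in high-glucose DMEM with 10% FBS were treated in triplicate at 200 or 1000 nM for 48 h. Nuclear and cytosolic Nrf2, HO-1 and cytoplasmic NQO1 were measured by western blot with specific antibodies, with TBP and β-actin among the probed proteins. The nuclear/cytosolic Nrf2 ratio was derived from these blots. Three independent experiments, mean ± SD.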

[17] = molecular target: Kelch-like ECH-associated protein 1 (Homo sapiens) (UniProt Q14145); assay: Inhibition of Keap1/Nrf2 (unknown origin) interaction transfected in HEK293 cells assessed as increase in nuclear to cytosolic Nfr2 ratio after 48 hrs by Western blot analysis; assay type: cell-based; procedure, shortened: as §7
Mus musculus [18] = assay: Renoprotective activity in db/db mouse assessed as […] in number of intraglomerular mesangial cells at 1 to 2 mg/kg, ip administered trice per week for 12 consecutive weeks measured at 11 weeks post dose by H/E-staining based microscopic analysis; assay type: functional, organism-based
Procedure, shortened: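 Male db/db mice, 8 weeks old, were randomized and dosed i.p. three times weekly for 12 weeks (vehicle: 5% Tween-80 in 0.9% saline; n = 6 per group). Kidneys were fixed in 4% PFA and paraffin-embedded. 5 μm sections were stained with HE, PAS or Masson's trichrome and examined at ×400.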

Mus musculus [19] = assay: Antidiabetic nephropathic activity in db/db mouse assessed as increase in urinary creatinine at 1 to 2 mg/kg, ip administered thrice per week for 12 consecutive weeks measured at 24 hrs post 11 week administration; assay type: functional, organism-based; procedure, shortened: as §1

For COC(=O)[C@]12CCC(C)(C)C[C@H]1[C@H]1C(=O)C=C3[C@@]4(C)C=C(C#N)C(=O)C(C)(C)[C@@H]4CC[C@@]3(C)[C@]1(C)CC2 [BARDOXOLONE METHYL], the Vd [1] was 29.1 L/kg, the Activity (HEK293) was “inactive” and the Activity (Mus musculus [2]) was “Active”. For the same molecule, the Activity (Mus musculus [3]) was “Active”, the half-life [4] was 4.41 h and the solubility ([5]; buffer, pH 7.4, 100 µM) was “Insoluble”. The AUC(0-inf) [6] was 2180 ng·h/mL, the concentration at 1.5 h [7] was 4520 ng/g and the Activity (Mus musculus [8]) was “Active”. For the same molecule, the inhibition [9] was “Active”, the solubility ([10]; buffer, pH 7.4, 100 µM) was “Insoluble” and the inhibition [11] was “Active”. The AUC(0-t) at 24 h [12] was 2060 ng·h/mL and the concentration at 1.5 h [13] was 1550 ng/g.

With COC(=O)[C@@H](N)CCC(=O)Nc1ccc(COC2=C(C#N)[C@H](O)[C@]3(C)C4=CC(=O)[C@@H]5[C@@H]6CC(C)(C)CC[C@]6(C(=O)OC)CC[C@@]5(C)[C@]4(C)CC[C@H]3C2(C)C)cc1 the Vd [1] was 35.1 L/kg, the Activity (HEK293) was “inactive” and the IC50 [14] was greater than 200 µM. The half-life [4] was 1.31 h, the Activity (Mus musculus [15]) was “Non-Toxic” and the solubility at 100 µM ([5]; saline, pH 7.4) was 8.9 µg/mL (≈ 0.0115 mM). For the same molecule, the AUC(0-inf) [6] was 531 ng·h/mL, the inhibition [9] was “Active” and the inhibition [16] was “Dose-dependent effect”. For the same molecule, the solubility at 100 µM ([10]; saline containing 1% 1,3-propylene glycol/1% Tween 80, pH 7.4) was 12200 µg/mL (≈ 15.8 mM), the inhibition [17] was “Dose-dependent effect” and the inhibition [11] was “Active”. The AUC(0-t) at 24 h [12] was 509 ng·h/mL, the Activity (Mus musculus [18]) was “Active” and the Activity (Mus musculus [19]) was “Active”.
